Assay results: ChEMBL document CHEMBL5331102, “Novel S1R agonists counteracting NMDA excitotoxicity and oxidative stress: A step forward in the discovery of neuroprotective agents” (Eur J Med Chem, 2023)
Converted amounts (≈) assume the structure as drawn. The source made the active and inactive calls. The rule behind the calls is not given here.

How the values were obtained:
[1] = Dissociation constant, pKa of the compound; assay type: physicochemical
[2] = Toxicity in Zebrafish embryos assessed as normal and vital phenotype at 0.1 to 1 uM incubated for 5 days by Teratogenic test; parameters: species or system Danio rerio, Embryo; settings: in vivo, 120 h, dose 0.1-1 µM, time 5 day
In short: (§1)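 Tg(GFAP:GFP) zebrafish embryos, 8 per group, exposed from 1 h post-fertilization to increasing compound concentrations at 28 °C for about 5 days without medium change; mortality, developmental defects and morphology score assessed at 5 dpf.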

[3] = system: PC-12; test: Neuroprotective activity in rat PC12 cells assessed as induction of NGF-mediated neurite outgrowth at 0.1 to 5 uM by neurite outgrowth assay; assay type: functional, cell-based; settings: dose 0.1-5 µM
In short: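 PC12 cells stimulated with NGF (2.5 nM) and treated with compound up to 5 μM, alone or after pre-treatment with S1R antagonist NE-100 (3 μM); read-out is percentage of cells bearing neurite sprouts; mean ± SEM of three independent experiments.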

[4] = Toxicity in Zebrafish embryos assessed as variation in embryo morphology score at 1 uM incubated for 5 days by Teratogenic test; parameters: species or system Danio rerio; settings: in vivo, 120 h, time 5 day; in short: as §1
[5] = target: Glutamate [NMDA] receptor (Homo sapiens) (UniProt Q05586+Q12879+Q13224+O15399+O60391+Q14957+Q8TCU5); test: Displacement of [3H]CGP39653 from human NMDAR at 25 nM by scintillation counting analysis; assay type: protein-complex assay
In short: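 NMDA receptor binding with [3H]CGP39653 (5 nM) as radioligand, test compound at 25 nM; displacement read by scintillation counting and reported as % inhibition of control specific binding.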

[6] = Lipophilicity, logP of the compound; assay type: physicochemical; settings: octanol/water
[7] = system: SH-SY5Y; test: Neuroprotective activity in human SH-SY5Y cells assessed as prevention of rotenone induced cell damage by measuring cell viability at 1 uM incubated for 24 hrs in presence of rotenone by MTT assay; assay type: functional
In short: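 SH-SY5Y cells co-exposed 24 h at 37 °C to rotenone 25 μM and compound at 1.0 or 5.0 μM in 2% FBS medium; viability by MTT, mean ± SD of three independent experiments.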

[8] = system: LoVo; test: Cytotoxicity against human LoVo cells assessed as reduction in cell survival rate at <=10 uM incubated for 24 to 72 hrs by MTT assay; assay type: toxicity, cell-based; settings: time 24-72 hrs
In short: (§2)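 Cancer lines grown in Ham's F-12K or DMEM with 10% FBS, used in exponential growth; seeded 2500 cells/well, exposed to 0.1–100 μM for 24, 48 and 72 h continuous. Viability by CellTiter 96 AQueous One (tetrazolium) absorbance at 490 nm; three independent experiments in quadruplicate, % survival vs untreated.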

[9] = target: Sigma non-opioid intracellular receptor 1 (Homo sapiens, UniProt Q99720); test: Displacement of [3H]-(+)-pentazocine from sigma 1 receptor (unknown origin) at 25 nM by scintillation counting analysis; settings: filed as agonist
Sigma non-opioid intracellular receptor 1, sequence (Q99720 whole entry): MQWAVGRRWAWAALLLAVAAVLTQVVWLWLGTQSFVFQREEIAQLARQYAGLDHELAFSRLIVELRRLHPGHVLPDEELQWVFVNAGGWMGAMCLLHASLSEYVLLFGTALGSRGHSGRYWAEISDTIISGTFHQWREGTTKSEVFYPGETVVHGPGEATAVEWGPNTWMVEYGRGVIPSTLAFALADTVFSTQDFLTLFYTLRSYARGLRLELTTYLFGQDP
In short: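 Single-concentration screen at 25 nM test compound against [3H](+)pentazocine (15 nM) at S1R; scintillation counting; result given as % inhibition of control specific binding, i.e. 100 minus measured/control specific binding ×100.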

[10] = system: SH-SY5Y; test: Neuroprotective activity in human SH-SY5Y cells assessed as prevention of NMDA induced cytotoxicity by measuring cell viability at 1 uM preincubated with PB212 for 1hrs followed by compound addition in presence of NMDA and measured after 24 hrs by MTT assay; assay type: functional, cell-based
In short: (§3)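 SH-SY5Y cells pre-incubated 1 h with S1R antagonist PB212 (5 μM), then treated with compound (1 or 5 μM) plus PB212 (5 μM) and either rotenone 25 μM or NMDA 250 μM for 24 h; viability by MTT; two-way ANOVA with Bonferroni post hoc test.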

[11] = Thermodynamic solubility of the compound in KH2PO4/Na2HPO4 buffer at pH 7.4 incubated for 24 hrs; assay type: physicochemical; settings: read-out: Therm_solubility
In short: (§4)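 10 mM DMSO stock diluted 1:100 into buffer (HCl/KCl pH 1.2; KH2PO4/NaOH pH 6.8; KH2PO4/Na2HPO4 pH 7.4), 1% v/v DMSO final; shaken 24 h at 1200 rpm, filtered through 0.45 μm polycarbonate membrane, filtrate diluted 1:1 with MeOH and analysed.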

[12] = Toxicity in Zebrafish embryos assessed as morphological abnormality at 0.1 to 50 uM incubated for 5 days by Teratogenic test; parameters: species or system Danio rerio, Embryo; settings: in vivo, 120 h, dose 0.1-50 µM, time 5 day
In short: (§5)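 Tg(GFAP:GFP) zebrafish embryos from 2 female × 1 male matings, 8 embryos per control or concentration, exposed from 1 h post-fertilization and kept at 28 °C for about 5 days without medium change. At 5 dpf (120 h) mortality and developmental abnormalities (tail shape, heart, pigmentation) were scored, with morphology given a severity score.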

[13] = Toxicity in Zebrafish embryos assessed as death at 10 uM incubated for 5 days by Teratogenic test; parameters: species or system Danio rerio, Embryo; settings: in vivo, time 5 day, read-out: Activity; in short: as §5
[14] = system: SH-SY5Y; test: Neuroprotective activity in human SH-SY5Y cells assessed as prevention of rotenone induced cell damage by measuring cell viability at 1 uM preincubated with PB212 for 1hrs followed by compound addition in presence of rotenone and measured after 24 hrs by MTT assay; assay type: functional, cell-based; in short: as §3
[15] = system: PANC-1; test: Cytotoxicity against human PANC-1 cells assessed as reduction in cell survival rate at <=10 uM incubated for 24 to 72 hrs by MTT assay; assay type: toxicity, cell-based; settings: panc-1, 10 µM, time 24-72 hrs; in short: as §2
[16] = Thermodynamic solubility of the compound in HC1/KCl buffer at pH 1.2 incubated for 24 hrs; assay type: physicochemical; settings: HCl/KCl buffer, read-out: Therm_solubility; in short: as §4
[17] = Toxicity in Zebrafish embryos assessed as decrease in embryo vitality rate at 10 to 50 uM incubated for 5 days by Teratogenic test; parameters: species or system Danio rerio; settings: in vivo, 120 h, dose 10-50 µM, time 5 day; in short: as §5
[18] = system: LoVo; test: Cytotoxicity against human LoVo cells assessed as reduction in cell survival rate at 100 uM incubated for 48 to 72 hrs by MTT assay; assay type: toxicity, cell-based; settings: time 48-72 hrs; in short: as §2
[19] = system: SH-SY5Y; test: Neuroprotective activity in human SH-SY5Y cells assessed as prevention of oligomycin induced cell damage by measuring cell viability at 0.1 to 5 uM incubated for 24 hrs in presence of oligomycin by MTT assay; assay type: functional, cell-based; settings: dose 0.1-5 µM
In short: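 SH-SY5Y cells (~7000/well) co-incubated 24 h at 37 °C in 2% FBS medium with toxic stimulus (NMDA 250 μM or oligomycin 2.5 μM) plus compound at 0.1–5 μM. Viability by MTT, expressed as % of control.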

[20] = target: Sigma intracellular receptor 2 (Homo sapiens, UniProt Q5BJF2); test: Displacement of [3H]DTG from sigma 2 receptor (unknown origin) assessed as inhibition constant by scintillation counting analysis
Sigma intracellular receptor 2, sequence (Q5BJF2 whole entry): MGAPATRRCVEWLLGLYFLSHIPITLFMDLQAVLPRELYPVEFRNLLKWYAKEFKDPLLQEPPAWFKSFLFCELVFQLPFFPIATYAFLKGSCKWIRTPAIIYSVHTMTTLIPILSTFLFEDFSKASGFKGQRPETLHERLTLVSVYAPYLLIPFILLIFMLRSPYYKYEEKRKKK
In short: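 Radioligand displacement at S1R with [3H](+)pentazocine (15 nM) and at S2R with [3H]DTG (25 nM); S2R assay includes 1 μM cold (+)pentazocine to mask S1R sites. Bound radioactivity counted by scintillation. IC50 and Hill slope from non-linear Hill fit of competition curves; Ki by Cheng–Prusoff using radioligand concentration and KD from Scatchard plot.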

[21] = Toxicity in Zebrafish embryos assessed as morphological abnormality by observing enlarged volume of heart at 10 uM incubated for 5 days by Teratogenic test; assay type: tissue-based, Danio rerio; settings: in vivo, 120 h, time 5 day; in short: as §1
[22] = Thermodynamic solubility of the compound in KH2PO4/NaOH buffer at pH 6.8 incubated for 24 hrs; assay type: physicochemical; settings: read-out: Therm_solubility; in short: as §4

SMILES | pKa [1] | Activity [2] | Activity [3] | Activity [4] | Activity [5] | logP [6] | Activity [7] | Activity [8] | Activity [9] | Activity [10] | solubility thermodynamic at 24 h [11] | Activity [12] | mortality at 120 h, 10 µM [13] | Activity [14] | Activity [15] | solubility thermodynamic at 24 h [16] | Activity [17] | Activity [18] | Activity [19] | Ki [20] | other results
c1ccc(CC2CCN(CCOc3ccccc3)CC2)cc1 | 8.56 | Non-Toxic | Dose-Dependent Effect | Non-Toxic | < 11.9% | 4 | 65% | Non-Toxic | > 95% | inactive | 7800 µg/mL (≈ 26.4 mM) | Toxic | 50% | inactive | Non-Toxic | 7800 µg/mL (≈ 26.4 mM) | Toxic | 40% | inactive | 72 nM | Activity [21]: 100%; solubility thermodynamic at 24 h [22]: 7800 µg/mL (≈ 26.4 mM)
c1ccc(CC2CCN(CCCOc3ccccc3)CC2)cc1 | 9.26 | Non-Toxic | Dose-Dependent Effect | Non-Toxic | < 11.9% | 4.38 | 68% | Non-Toxic | > 95% | inactive | 2800 µg/mL (≈ 9.05 mM) | Toxic | 100% | inactive | Non-Toxic | 2800 µg/mL (≈ 9.05 mM) | Toxic | 40% | inactive | 88 nM | Activity [21]: Toxic; solubility thermodynamic at 24 h [22]: 2800 µg/mL (≈ 9.05 mM)
